Experimental data reported in ChEMBL document CHEMBL4732224, “Structure activity refinement of phenylsulfonyl piperazines as antimalarials that block erythrocytic invasion” (Eur J Med Chem, 2021).
Values after ≈ are worked out from the molar mass of the structure shown. Active and inactive are the calls of the source. The calls are words filed in the database; no cut-off is given here.

What was measured:
Plasmodium falciparum [1] = assay: Antimalarial activity against Plasmodium falciparum 3D7 incubated for 72 hrs by LDH assay; assay type: functional, organism-based; settings: 3D7, 72 h
Outline: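 Asexual blood-stage P. falciparum 3D7 parasites were cultured with compound for 72 h, and viability was read by lactate dehydrogenase (LDH) activity.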

HepG2 = assay: Cytotoxicity against human HePG2 cells assessed as growth inhibition after 48 hrs by Cell Titer-Glo assay; assay type: cell-based; settings: HepG2, 48 h
Plasmodium knowlesi = assay: Antimalarial activity against asexual blood stage of Plasmodium knowlesi YHI assessed as reduction in cell viability after 48 hrs by EtBr staining based flow cytometric analysis; assay type: functional, organism-based
Plasmodium falciparum [2] = assay: Antimalarial activity against asexual blood stage of Plasmodium falciparum 3D7 assessed as reduction in cell viability after 72 hrs by EtBr staining based flow cytometric analysis; assay type: functional, organism-based; settings: 3D7, 72 h
Plasmodium falciparum [3] = assay: Antimalarial activity against asexual blood stage of Mefloquine-resistant Plasmodium falciparum W2mef assessed as reduction in cell viability after 72 hrs by EtBr staining based flow cytometric analysis; assay type: functional, organism-based
Plasmodium falciparum [4] = assay: Antimalarial activity against asexual blood stage of chloroquine-resistant Plasmodium falciparum Dd2 assessed as reduction in cell viability after 72 hrs by EtBr staining based flow cytometric analysis; assay type: functional, organism-based; settings: Dd2, 72 h
Plasmodium falciparum [5] = assay: Antimalarial activity against asexual blood stage of chloroquine-resistant Plasmodium falciparum 7G8 assessed as reduction in cell viability after 72 hrs by EtBr staining based flow cytometric analysis; assay type: functional, organism-based; settings: 7G8, 72 h
Plasmodium falciparum [6] = assay: Antimalarial activity against asexual blood stage of artemisinin-resistant Plasmodium falciparum Cam3.12539T cambodian isolate assessed as reduction in cell viability after 72 hrs by EtBr staining based flow cytometric analysis; assay type: functional, organism-based; settings: Cam3.12539T cambodian isolat
Plasmodium falciparum [7] = assay: Antimalarial activity against Plasmodium falciparum NF54 early stage (1 to 3) expressing Pfs16-LUC-GFP assessed as growth inhibition by high content imaging assay; assay type: functional, organism-based
Plasmodium falciparum [8] = assay: Antimalarial activity against Plasmodium falciparum NF54 early stage (1 to 3) expressing Pfs16-LUC-GFP assessed as growth inhibition at 20 uM by high content imaging assay relative to control; assay type: functional; settings: read-out: GI
Plasmodium falciparum [9] = assay: Antimalarial activity against Plasmodium falciparum NF54 late stage ([…]) expressing Pfs16-LUC-GFP assessed as growth inhibition by high content imaging assay; assay type: functional, organism-based
Plasmodium falciparum [10] = assay: Antimalarial activity against Plasmodium falciparum NF54 late stage ([…]) expressing Pfs16-LUC-GFP assessed as growth inhibition at 20 uM by high content imaging assay relative to control; assay type: functional; settings: read-out: GI
Plasmodium falciparum [11] = assay: Antimalarial activity against schizonts stage of Plasmodium falciparum D10 expressing GFP infected in human RBC assessed as reduction in merozoites invade to RBC at 4 times of EC90 concentration after 6 hrs by flow cytometric analysis; assay type: functional, organism-based
Plasmodium falciparum [12] = assay: Antimalarial activity against schizonts stage of Plasmodium falciparum D10 expressing GFP infected in human RBC assessed as reduction in ring stage formation at 4 times of EC90 concentration after 6 hrs by flow cytometric analysis; assay type: functional, organism-based
Plasmodium falciparum [13] = assay: Antimalarial activity against schizonts stage of Plasmodium falciparum D10 expressing PEXEL-Nluc infected in human RBC assessed as reduction in invasion at 5 times of EC90 concentration preincubated for 30 mins followed by compound wash out and measured after 24 hrs by luminometric method; assay type: functional, organism-based
[14] = Intrinsic clearance in mouse liver microsomes at 1 uM in presence of NADPH measured up to 60 mins by LC-MS analysis; assay type: ADME, Microsome; settings: read-out: CLH
[15] = Solubility of compound in PBS at pH 6.5 by nephelometric analysis; assay type: physicochemical
[16] = Selectivity ratio of IC50 for antimalarial activity against asexual blood stage of chloroquine-resistant Plasmodium falciparum 7G8 to IC50 for antimalarial activity against asexual blood stage of Plasmodium falciparum 3D7; assay type: functional
Plasmodium falciparum [17] = assay: Antimalarial activity against asexual blood stages of Plasmodium falciparum 3D7 infected in human RBC by Live cell microscopic method; assay type: functional, organism-based; settings: 3D7, Erythrocyte

C[C@@H](C(=O)N1CCc2ccccc2C1(C)C)N1CCN(S(=O)(=O)c2ccc(C(C)(C)C)cc2)CC1
EC50 (Plasmodium falciparum [1]): 110 nM | EC50 (HepG2): 26000 nM | EC50 (Plasmodium knowlesi): 90 nM | EC50 (Plasmodium falciparum [2]): 10 nM | EC50 (Plasmodium falciparum [3]): 40 nM | EC50 (Plasmodium falciparum [4]): 60 nM | EC50 (Plasmodium falciparum [5]): 30 nM | EC50 (Plasmodium falciparum [6]): 20 nM | EC50 (Plasmodium falciparum [7]): > 10000 nM | inhibition of growth at 20 µM (Plasmodium falciparum [8]): 79% | EC50 (Plasmodium falciparum [9]): > 10000 nM | inhibition of growth at 20 µM (Plasmodium falciparum [10]): 59% | Activity (Plasmodium falciparum [11]): Active | Activity (Plasmodium falciparum [12]): Active | Activity (Plasmodium falciparum [13]): Active

C[C@@H](C(=O)N1CCC(F)(F)CC1)N1CCN(S(=O)(=O)c2ccc(C(C)(C)C)cc2)CC1
EC50 (Plasmodium falciparum [1]): 200 nM | EC50 (HepG2): > 40000 nM | EC50 (Plasmodium knowlesi): 260 nM | EC50 (Plasmodium falciparum [2]): 50 nM | EC50 (Plasmodium falciparum [3]): 90 nM | EC50 (Plasmodium falciparum [4]): 110 nM | EC50 (Plasmodium falciparum [5]): 110 nM | EC50 (Plasmodium falciparum [6]): 80 nM | EC50 (Plasmodium falciparum [7]): > 10000 nM | inhibition of growth at 20 µM (Plasmodium falciparum [8]): 59% | EC50 (Plasmodium falciparum [9]): > 10000 nM | inhibition of growth at 20 µM (Plasmodium falciparum [10]): 47% | Activity (Plasmodium falciparum [11]): Active | Activity (Plasmodium falciparum [12]): Active | Activity (Plasmodium falciparum [13]): Active

CC(C(=O)N1CCc2ccccc2C1(C)C)N1CCN(S(=O)(=O)c2ccc(C(C)(C)C)cc2)CC1 (stereo not given)
EC50 (Plasmodium falciparum [1]): 180 nM | EC50 (HepG2): 31000 nM | microsomal CLint at 1 µM [14]: > 866 µL/min/mg | solubility kinetic [15]: < 1.6 µM

C[C@@H](C(=O)N1CC2CC2C1)N1CCN(S(=O)(=O)c2ccc(C(C)(C)C)cc2)CC1 (stereo not given in full)
EC50 (Plasmodium falciparum [1]): 130 nM | EC50 (HepG2): > 40000 nM | EC50 (Plasmodium knowlesi): 140 nM | EC50 (Plasmodium falciparum [2]): 30 nM | EC50 (Plasmodium falciparum [3]): 60 nM | EC50 (Plasmodium falciparum [4]): 70 nM | EC50 (Plasmodium falciparum [5]): 80 nM | EC50 (Plasmodium falciparum [6]): 60 nM | EC50 (Plasmodium falciparum [7]): > 10000 nM | inhibition of growth at 20 µM (Plasmodium falciparum [8]): 44% | EC50 (Plasmodium falciparum [9]): > 10000 nM | inhibition of growth at 20 µM (Plasmodium falciparum [10]): 36% | Activity (Plasmodium falciparum [11]): Active | Activity (Plasmodium falciparum [12]): Active | Activity (Plasmodium falciparum [13]): Active

C[C@@H](C(=O)N1CCCC1)N1CCN(S(=O)(=O)c2ccc(C(C)(C)C)cc2)CC1
EC50 (Plasmodium falciparum [1]): 300 nM | EC50 (HepG2): > 40000 nM | solubility kinetic [15]: 25 µM (≈ 10.2 µg/mL)

C[C@@H](C(=O)N1CCCCC1)N1CCN(S(=O)(=O)c2ccc(C(C)(C)C)cc2)CC1
EC50 (Plasmodium falciparum [1]): 200 nM | EC50 (HepG2): > 40000 nM | EC50 (Plasmodium knowlesi): 1300 nM | EC50 (Plasmodium falciparum [2]): 610 nM | EC50 (Plasmodium falciparum [3]): 490 nM | EC50 (Plasmodium falciparum [4]): 860 nM | EC50 (Plasmodium falciparum [5]): 5100 nM | EC50 (Plasmodium falciparum [6]): 1300 nM | EC50 (Plasmodium falciparum [7]): > 10000 nM | inhibition of growth at 20 µM (Plasmodium falciparum [8]): 49% | EC50 (Plasmodium falciparum [9]): > 10000 nM | inhibition of growth at 20 µM (Plasmodium falciparum [10]): 41% | Activity (Plasmodium falciparum [11]): Active | Activity (Plasmodium falciparum [12]): Active | Activity (Plasmodium falciparum [13]): Active | Ratio IC50 [16]: 8

CC(C(=O)N1CCCC1)N1CCN(S(=O)(=O)c2ccc(C(C)(C)C)cc2)CC1 (stereo not given)
EC50 (Plasmodium falciparum [17]): 900 nM | EC50 (Plasmodium falciparum [1]): 690 nM | EC50 (HepG2): > 40000 nM | CLint scaled at 1 µM [14]: > 2100 mL/min/kg

CC(C(=O)N1CCCC1)N1[C@@H]2CC[C@H]1CN(S(=O)(=O)c1ccc(C(C)(C)C)cc1)C2 (stereo not given in full)
EC50 (Plasmodium falciparum [1]): 920 nM | EC50 (HepG2): > 40000 nM | microsomal CLint at 1 µM [14]: 473 µL/min/mg
